Experiment [1] concerns MIA PaCa-2. Briefly: Antiproliferative activity against human MIA PaCa-2 cells assessed as sensitizing activity by measuring combination index at ED50 measured after 3 days in presence of ABT- 199 by Prestoblue assay. In kind it is functional. Conditions: time 3 day. The method in brief: (§1)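 MiaPaCa2 cells were treated for 3 days with the CDK9 degrader and a Bcl2-family inhibitor (ABT-263, ABT-199 or WEHI-539), singly and combined. Viability was read by PrestoBlue. Combination index values were calculated with CalcuSyn at effective doses ED50, ED75 and ED90.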

Experiment [2] has as its system MIA PaCa-2. The experiment can be described thus: Antiproliferative activity against human MIA PaCa-2 cells assessed as sensitizing activity by measuring combination index at ED90 measured after 3 days in presence of ABT- 263 by Prestoblue assay. In kind it is functional. Conditions: time 3 day. A digest of the protocol: as §1
In experiment [3] the target is T1, Protein cereblon/Cyclin-dependent kinase 9 (Homo sapiens, UniProt P50750+Q96SW2). Briefly: Protac activity at CDK9/CRBN in human HEK293 cells assessed as degradation of CDK9 at 1 uM incubated for 24 hrs by Western blot analysis relative to control. It counts as cell-based.
T1 sequence (P50750 whole entry, looked up): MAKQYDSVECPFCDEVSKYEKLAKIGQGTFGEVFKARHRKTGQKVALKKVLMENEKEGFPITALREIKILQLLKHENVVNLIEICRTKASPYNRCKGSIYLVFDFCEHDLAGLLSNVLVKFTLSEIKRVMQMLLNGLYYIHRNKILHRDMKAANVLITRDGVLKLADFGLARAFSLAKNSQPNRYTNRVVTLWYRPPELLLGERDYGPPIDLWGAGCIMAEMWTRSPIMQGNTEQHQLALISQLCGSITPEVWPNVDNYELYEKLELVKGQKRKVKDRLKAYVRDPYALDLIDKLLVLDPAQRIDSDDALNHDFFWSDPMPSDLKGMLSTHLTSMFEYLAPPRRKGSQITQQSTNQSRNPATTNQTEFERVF
T1 sequence (Q96SW2 whole entry, looked up): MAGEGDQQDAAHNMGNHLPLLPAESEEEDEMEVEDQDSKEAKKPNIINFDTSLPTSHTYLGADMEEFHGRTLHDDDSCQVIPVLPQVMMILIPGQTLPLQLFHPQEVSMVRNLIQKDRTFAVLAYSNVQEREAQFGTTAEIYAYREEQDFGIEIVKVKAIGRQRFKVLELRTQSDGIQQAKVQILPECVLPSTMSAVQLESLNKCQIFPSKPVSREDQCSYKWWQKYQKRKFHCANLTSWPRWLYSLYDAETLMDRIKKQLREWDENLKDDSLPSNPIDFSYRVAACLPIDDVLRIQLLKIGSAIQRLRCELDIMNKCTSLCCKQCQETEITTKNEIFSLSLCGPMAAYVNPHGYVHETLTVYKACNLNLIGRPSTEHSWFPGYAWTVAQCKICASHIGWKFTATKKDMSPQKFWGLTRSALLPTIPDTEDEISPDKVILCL
In experiment [4] the target is Protein cereblon/Cyclin-dependent kinase 6 (Homo sapiens) (UniProt Q00534+Q96SW2). Briefly: Protac activity at CDK6/CRBN in human HEK293 cells assessed as degradation of CDK6 at 0.01 to 10 uM incubated for 24 hrs by Western blot analysis. In kind it is cell-based. Conditions: dose 0.01-10 µM. A general note: Immunoblotting shows a protein as a band on a membrane.
Chain of Protein cereblon/Cyclin-dependent kinase 6 (Homo sapiens) (Q00534 whole entry, looked up): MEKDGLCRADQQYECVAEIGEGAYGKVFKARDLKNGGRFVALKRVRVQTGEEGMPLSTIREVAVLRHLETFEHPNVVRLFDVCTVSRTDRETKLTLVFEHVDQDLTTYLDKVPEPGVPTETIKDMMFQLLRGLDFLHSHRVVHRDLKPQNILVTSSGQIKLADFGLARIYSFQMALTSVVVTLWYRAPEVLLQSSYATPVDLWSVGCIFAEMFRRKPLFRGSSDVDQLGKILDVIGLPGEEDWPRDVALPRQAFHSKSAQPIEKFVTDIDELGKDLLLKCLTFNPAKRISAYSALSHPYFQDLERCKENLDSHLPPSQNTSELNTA
Chain of Protein cereblon/Cyclin-dependent kinase 6 (Homo sapiens) (Q96SW2 whole entry, looked up): as the sequence (Q96SW2 whole entry, looked up) above
The target in experiment [5] is Protein cereblon/Cyclin-dependent kinase 2 (Homo sapiens) (UniProt P24941+Q96SW2). Briefly: Protac activity at CDK2/CRBN in human HEK293 cells assessed as degradation of CDK2 at 0.01 to 10 uM incubated for 24 hrs by Western blot analysis. It counts as cell-based. To be noted: dose 0.01-10 µM.
Experiment [6] addresses Protein cereblon/Cyclin-dependent kinase 1 (Homo sapiens) (UniProt P06493+Q96SW2). Briefly: Protac activity at CDK1/CRBN in human HEK293 cells assessed as degradation of CDK1 at 0.01 to 10 uM incubated for 24 hrs by Western blot analysis. Conditions: dose 0.01-10 µM. It counts as cell-based.
Experiment [7] deals with Protein cereblon/Cyclin-dependent kinase 7 (Homo sapiens) (UniProt P50613+Q96SW2). The experiment can be described thus: Protac activity at CDK7/CRBN in human HEK293 cells assessed as degradation of CDK7 at 1 uM measured upto 24 hrs by Western blot analysis. It counts as cell-based. To be noted: time hrs <=24. The method in brief:
(§2)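 Time course in HEK293 cells at 1 μM degrader; lysates collected at indicated time points up to 24 h and probed by western blot for the various CDKs.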

The target of experiment [8] is Protein cereblon/Cyclin-dependent kinase 5 (Homo sapiens) (UniProt Q00535+Q96SW2). The experiment can be described thus: Protac activity at CDK5/CRBN in human HEK293 cells assessed as degradation of CDK5 at 1 uM measured upto 24 hrs by Western blot analysis. In kind it is cell-based. To be noted: time hrs <=24. A digest of the protocol: as §2
Chain of Protein cereblon/Cyclin-dependent kinase 5 (Homo sapiens) (Q00535 whole entry, looked up): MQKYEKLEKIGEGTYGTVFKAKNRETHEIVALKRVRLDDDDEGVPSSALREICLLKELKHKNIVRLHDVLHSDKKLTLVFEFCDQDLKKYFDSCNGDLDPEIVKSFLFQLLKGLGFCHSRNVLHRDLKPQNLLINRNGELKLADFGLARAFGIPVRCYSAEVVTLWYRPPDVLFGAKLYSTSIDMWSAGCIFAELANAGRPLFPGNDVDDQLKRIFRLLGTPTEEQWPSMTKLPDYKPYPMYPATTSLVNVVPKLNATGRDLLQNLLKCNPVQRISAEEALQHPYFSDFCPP
Chain of Protein cereblon/Cyclin-dependent kinase 5 (Homo sapiens) (Q96SW2 whole entry, looked up): as the sequence (Q96SW2 whole entry, looked up) above
Experiment [9] addresses Cyclin-dependent kinase 5 (Homo sapiens, UniProt Q00535). The experiment can be described thus: Inhibition of CDK5 (unknown origin).
Experiment [10] addresses T2, Cyclin-dependent kinase 9 (Homo sapiens, UniProt P50750). Briefly: Inhibition of CDK9 (unknown origin).
Experiment [11] has as its target T1, Protein cereblon/Cyclin-dependent kinase 9. The experiment can be described thus: Protac activity at CDK9/CRBN in human HEK293 cells assessed as degradation of CDK9 at 1 uM incubated for 24 hrs in presence of pomalidomide by Western blot analysis. In kind it is cell-based. A digest of the protocol:
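Competition in HEK293 cells: 10 μM pomalidomide (CRBN ligand) alone or combined with 1 μM degrader for 24 h; lysates analysed by western blot.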

Experiment [12] shares this target. Briefly: Protac activity at CDK9/CRBN in human HEK293 cells assessed as degradation of CDK9 at 1 uM incubated for 24 hrs in presence of MG132 by Western blot analysis. It counts as cell-based. The method in brief:
(§3)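 HEK293 cells co-treated for 24 h with degrader and increasing concentrations of proteasome inhibitor MG132; lysates examined by western blot.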

The target of experiment [13] is Protein cereblon/Cyclin-dependent kinase 12 (Homo sapiens) (UniProt Q9NYV4+Q96SW2). Briefly: Protac activity at CDK12/CRBN in human HEK293 cells assessed as degradation of CDK12 at 1 uM incubated for 24 hrs in presence of MG132 by Western blot analysis. In kind it is cell-based. A digest of the protocol:
as §3

For experiment [14], the system named is MIA PaCa-2. The experiment can be described thus: Antiproliferative activity against human MIA PaCa-2 cells assessed as sensitizing activity by measuring combination index at ED75 measured after 3 days in presence of ABT- 199 by Prestoblue assay. It counts as functional. Conditions: time 3 day. The method in brief:
as §1

Experiment [15] has as its system MIA PaCa-2. Briefly: Antiproliferative activity against human MIA PaCa-2 cells assessed as sensitizing activity by measuring combination index at ED90 measured after 3 days in presence of WEHI-539 by Prestoblue assay. To be noted: time 3 day. In kind it is functional. A digest of the protocol:
as §1

The target in experiment [16] is T1, Protein cereblon/Cyclin-dependent kinase 9. Briefly: Protac activity at CDK9/CRBN in human HEK293 cells assessed as degradation of CDK9 by Western blot analysis. It counts as cell-based. To be noted: TDE = time-dependent effect.
The target in experiment [17] is T2, Cyclin-dependent kinase 9. The experiment can be described thus: Inhibition of CDK9 in human HEK293 cells assessed as reduction in CDK9 level at 1 uM incubated for 8 hrs in presence of flavopiridol by Western blot analysis.

Activity calls are given as the source filed them. The rule behind the calls is not given here.

The term IC50 denotes the concentration that gives 50% inhibition. Read a low IC50 as greater potency.

T2 sequence (P50750 whole entry): as the sequence (P50750 whole entry, looked up) above
Chain of Protein cereblon/Cyclin-dependent kinase 1 (Homo sapiens) (P06493 whole entry, looked up): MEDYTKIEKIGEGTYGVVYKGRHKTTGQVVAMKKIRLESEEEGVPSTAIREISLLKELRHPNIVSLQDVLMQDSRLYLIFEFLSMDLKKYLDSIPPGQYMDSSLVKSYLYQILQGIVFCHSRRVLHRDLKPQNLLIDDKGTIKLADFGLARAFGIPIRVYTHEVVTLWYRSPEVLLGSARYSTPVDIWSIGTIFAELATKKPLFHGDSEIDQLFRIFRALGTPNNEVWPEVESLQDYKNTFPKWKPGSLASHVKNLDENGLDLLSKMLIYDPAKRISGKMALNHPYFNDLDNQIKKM
Chain of Protein cereblon/Cyclin-dependent kinase 1 (Homo sapiens) (Q96SW2 whole entry, looked up): as the sequence (Q96SW2 whole entry, looked up) above
Chain of Cyclin-dependent kinase 5 (Q00535 whole entry): as the sequence (Q00535 whole entry, looked up) above
Chain of Protein cereblon/Cyclin-dependent kinase 7 (Homo sapiens) (P50613 whole entry, looked up): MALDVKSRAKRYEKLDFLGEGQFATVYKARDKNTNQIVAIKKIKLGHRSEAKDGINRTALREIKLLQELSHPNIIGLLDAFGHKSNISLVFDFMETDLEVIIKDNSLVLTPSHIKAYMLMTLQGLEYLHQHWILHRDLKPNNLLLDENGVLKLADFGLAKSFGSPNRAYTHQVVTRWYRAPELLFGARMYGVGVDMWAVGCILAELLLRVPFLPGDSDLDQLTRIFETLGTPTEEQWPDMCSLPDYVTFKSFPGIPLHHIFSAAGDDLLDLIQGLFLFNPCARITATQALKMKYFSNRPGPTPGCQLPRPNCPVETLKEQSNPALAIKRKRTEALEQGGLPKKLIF
Chain of Protein cereblon/Cyclin-dependent kinase 7 (Homo sapiens) (Q96SW2 whole entry, looked up): as the sequence (Q96SW2 whole entry, looked up) above
Chain of Protein cereblon/Cyclin-dependent kinase 12 (Homo sapiens) (Q96SW2 whole entry, looked up): as above
Chain of Protein cereblon/Cyclin-dependent kinase 12 (Homo sapiens) (Q9NYV4 whole entry, looked up): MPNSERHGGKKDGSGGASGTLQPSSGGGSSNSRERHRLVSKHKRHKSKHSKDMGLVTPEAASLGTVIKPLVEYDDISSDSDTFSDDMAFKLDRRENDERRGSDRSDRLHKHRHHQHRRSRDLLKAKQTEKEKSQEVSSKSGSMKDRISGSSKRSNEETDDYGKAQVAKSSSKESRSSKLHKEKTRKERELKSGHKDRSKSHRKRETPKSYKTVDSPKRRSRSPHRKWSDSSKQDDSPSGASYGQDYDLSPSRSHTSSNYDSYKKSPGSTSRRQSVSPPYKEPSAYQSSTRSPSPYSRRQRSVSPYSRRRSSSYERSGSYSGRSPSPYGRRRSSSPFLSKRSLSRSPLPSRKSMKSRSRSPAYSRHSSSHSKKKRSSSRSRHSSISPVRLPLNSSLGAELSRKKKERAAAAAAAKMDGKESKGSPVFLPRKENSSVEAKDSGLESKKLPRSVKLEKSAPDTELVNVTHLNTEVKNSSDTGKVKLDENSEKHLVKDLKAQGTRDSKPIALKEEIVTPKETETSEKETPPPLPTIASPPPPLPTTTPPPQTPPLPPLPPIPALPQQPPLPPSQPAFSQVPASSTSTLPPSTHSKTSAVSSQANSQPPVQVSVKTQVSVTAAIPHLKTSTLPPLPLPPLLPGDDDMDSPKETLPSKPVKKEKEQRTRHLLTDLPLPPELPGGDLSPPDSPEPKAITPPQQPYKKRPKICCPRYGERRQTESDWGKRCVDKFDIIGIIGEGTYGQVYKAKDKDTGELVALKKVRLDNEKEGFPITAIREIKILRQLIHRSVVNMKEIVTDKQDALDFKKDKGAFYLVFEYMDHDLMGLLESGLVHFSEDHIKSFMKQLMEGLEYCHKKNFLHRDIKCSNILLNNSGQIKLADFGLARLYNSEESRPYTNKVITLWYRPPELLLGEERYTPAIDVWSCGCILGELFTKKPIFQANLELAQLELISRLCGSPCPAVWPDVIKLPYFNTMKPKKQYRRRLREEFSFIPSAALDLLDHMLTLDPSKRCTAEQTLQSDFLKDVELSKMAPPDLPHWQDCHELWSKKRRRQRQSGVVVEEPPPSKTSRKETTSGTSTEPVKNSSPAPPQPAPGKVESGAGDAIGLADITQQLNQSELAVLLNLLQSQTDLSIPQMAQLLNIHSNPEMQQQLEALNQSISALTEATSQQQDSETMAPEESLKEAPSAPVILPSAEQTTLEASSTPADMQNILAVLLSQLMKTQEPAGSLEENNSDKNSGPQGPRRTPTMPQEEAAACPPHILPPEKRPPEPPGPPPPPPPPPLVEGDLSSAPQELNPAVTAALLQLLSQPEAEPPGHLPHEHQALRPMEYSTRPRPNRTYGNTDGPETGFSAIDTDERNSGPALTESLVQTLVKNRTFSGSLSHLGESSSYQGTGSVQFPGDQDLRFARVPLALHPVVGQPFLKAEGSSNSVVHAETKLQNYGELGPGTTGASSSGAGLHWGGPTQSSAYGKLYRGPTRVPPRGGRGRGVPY

`O=C(CCCOc1ccc(CC(=O)Nc2cc(C3CCC3)[nH]n2)cc1)NCCCCNc1cccc2c1C(=O)N(C1CCC(=O)NC1=O)C2=O` (configuration not stated): the CI in the experiment on MIA PaCa-2 [1] is listed as 0.02; in the experiment on MIA PaCa-2 [2] it was 0.1; with MIA PaCa-2 [14], 0.001; with MIA PaCa-2 [15], 0.35. Besides, the Activity in experiment [3] is 100%; in [16], “Tde”. The result in experiment [4], in [5], in experiment [6], in experiment [7], in [8] and in [11] was inactive. The result in experiment [12], in experiment [13] and in [17] was inactive. For the same molecule, the IC50 in experiment [9] was determined as 7 nM; in experiment [10], 530 nM.

The values are drawn from ChEMBL document CHEMBL4819106, “Aminopyrazole based CDK9 PROTAC sensitizes pancreatic cancer cells to venetoclax” (Bioorg Med Chem Lett, 2021).
